In ChEMBL document CHEMBL1275447 (Antimicrob Agents Chemother, 2008):
In brackets after ≈: the same amount, converted by molar mass. Activity calls are given as the source filed them. The rule behind the calls is not given here.

Experiments:
[1] = fT>MIC in human infected with Pseudomonas aeruginosa isolate 1060 at 500 mg administered as 1 hr infusion; type: functional
[2] = fT>MIC in neutropenic mouse infected with Pseudomonas aeruginosa isolate 935 at 500 mg administered as 4 hr infusion; type: functional
Outline: (§1)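 Mouse fT>MIC was modelled with first-order one-compartment serum PK and 25.2% binding. Mice were neutropenic (cyclophosphamide) with uranyl nitrate renal impairment. Subcutaneous doses were 5.5, 2.25, 4.5, 4.5, 4.5, 4.5, 0.75, 0.375 mg/kg at 0, 0.5, 1.5, 2.5, 3.5, 4.5, 6, 7.5 h per 8-h interval over 24 h.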

[3] = AUC in healthy human at 500 mg administered as 1 hr infusion; type: ADME, organism-based; conditions: plasma, iv
[4] = fT>MIC in human infected with Pseudomonas aeruginosa isolate 1062 at 500 mg administered as 4 hr infusion; type: functional
[5] = AUC (0 to 24 hrs) in Pseudomonas aeruginosa ATCC 27853 infected neutropenic ICR mouse at 150 mg/kg, sc administered as single dose 2 hrs postinfection; type: ADME, organism-based; set-up: time < 24 hr, dose 150 mg/kg, route subcutaneous; conditions: plasma
Outline: (§2)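 Neutropenic mice (cyclophosphamide ip 150 and 100 mg/kg, 4 and 1 days before inoculation) with uranyl nitrate 5 mg/kg ip 3 days before, for renal impairment. Thigh infection with ATCC 27853 at 10⁶ CFU/ml, 0.1 ml per thigh. Single sc doses 2 h later. Intracardiac blood from 6–12 mice per time point, eight time points over 4 h. Serum assayed by HPLC (linear 0.5–40 μg/ml). One-compartment first-order fit.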

[6] = fT>MIC in neutropenic mouse infected with Pseudomonas aeruginosa isolate 1060 at 500 mg administered as 4 hr infusion; type: functional; outline: as §1
[7] = system: Pseudomonas aeruginosa; experiment: Antibacterial activity against Pseudomonas aeruginosa isolate 1055 by microdilution method; type: functional
[8] = fT>MIC in human infected with Pseudomonas aeruginosa isolate 1029 at 500 mg administered as 1 hr infusion; type: functional
[9] = system: Pseudomonas aeruginosa; experiment: Antibacterial activity against Pseudomonas aeruginosa isolate 944 at 4 ug/ml after 24 hrs; type: functional, organism-based
[10] = system: Pseudomonas aeruginosa; experiment: Antibacterial activity against Pseudomonas aeruginosa isolate 979 by microdilution method; type: functional
[11] = fT>MIC in neutropenic mouse infected with Pseudomonas aeruginosa isolate 968 at 500 mg administered as 4 hr infusion; type: functional; outline: as §1
[12] = fT>MIC in neutropenic mouse infected with Pseudomonas aeruginosa isolate 1050 at 500 mg administered as 4 hr infusion; type: functional; outline: as §1
[13] = fT>MIC in neutropenic mouse infected with Pseudomonas aeruginosa isolate 1005 at 500 mg administered as 1 hr infusion; type: functional
[14] = Elimination rate constant in Pseudomonas aeruginosa ATCC 27853 infected neutropenic ICR mouse at 50 mg/kg, sc administered as single dose 2 hrs postinfection; type: ADME, organism-based; set-up: dose 50 mg/kg, route subcutaneous; conditions: in vivo; outline: as §2
[15] = fT>MIC in human infected with Pseudomonas aeruginosa isolate 968 at 500 mg administered as 1 hr infusion; type: functional
[16] = fT>MIC in neutropenic mouse infected with Pseudomonas aeruginosa isolate 1050 at 500 mg administered as 1 hr infusion; type: functional
Outline: (§3)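 Free-drug time above MIC simulated from one-compartment mouse serum PK (25.2% protein binding). The mice were cyclophosphamide-neutropenic and uranyl nitrate-renally impaired. Regimen was subcutaneous 10, 15, 2.5, 1.25, 0.5, 0.25 mg/kg at 0, 0.5, 2.5, 4, 5.5, 7 h, repeated every 8 h over 24 h.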

[17] = Clearance in Pseudomonas aeruginosa ATCC 27853 infected neutropenic ICR mouse at 50 mg/kg, sc administered as single dose 2 hrs postinfection; type: ADME, organism-based; set-up: dose 50 mg/kg, route subcutaneous; conditions: in vivo; outline: as §2
[18] = fT>MIC in neutropenic mouse infected with Pseudomonas aeruginosa isolate 1029 at 500 mg administered as 1 hr infusion; type: functional
[19] = fT>MIC in neutropenic mouse infected with Pseudomonas aeruginosa isolate 869 at 500 mg administered as 1 hr infusion; type: functional; outline: as §3
[20] = Half-life in Pseudomonas aeruginosa ATCC 27853 infected neutropenic ICR mouse at 10 mg/kg, sc administered as single dose 2 hrs postinfection; type: ADME, organism-based; set-up: dose 10 mg/kg, route subcutaneous; conditions: in vivo; outline: as §2
[21] = fT>MIC in human infected with Pseudomonas aeruginosa isolate 1052 at 500 mg administered as 4 hr infusion; type: functional
[22] = system: Pseudomonas aeruginosa; experiment: Antibacterial activity against Pseudomonas aeruginosa isolate 1006 by microdilution method; type: functional
[23] = fT>MIC in human infected with Pseudomonas aeruginosa isolate 886 at 500 mg administered as 4 hr infusion; type: functional
[24] = system: Pseudomonas aeruginosa; experiment: Antibacterial activity against Pseudomonas aeruginosa at 2 times MIC; type: functional, organism-based
Outline: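 Time-kill in cation-adjusted Mueller-Hinton broth. Inoculum from overnight culture set to 0.5 McFarland, final 10⁶ CFU/ml, 37°C in ambient air for 24 h. 1×, 2× and 7× MIC plus drug-free controls. Samples taken at 0, 2, 4, 6, 12 and 24 h and plated on sheep blood agar. Detection limit 10² CFU/ml.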

[25] = system: Pseudomonas aeruginosa; experiment: Antibacterial activity against Pseudomonas aeruginosa isolate 931 by fractionation study; type: functional
[26] = AUC (0 to 24 hrs) in Pseudomonas aeruginosa ATCC 27853 infected neutropenic ICR mouse at 50 mg/kg, sc administered as single dose 2 hrs postinfection; type: ADME, organism-based; set-up: time < 24 hr, dose 50 mg/kg, route subcutaneous; conditions: plasma; outline: as §2
[27] = Elimination rate constant in Pseudomonas aeruginosa ATCC 27853 infected neutropenic ICR mouse at 10 mg/kg, sc administered as single dose 2 hrs postinfection; type: ADME, organism-based; set-up: dose 10 mg/kg, route subcutaneous; conditions: in vivo; outline: as §2
[28] = fT>MIC in human infected with Pseudomonas aeruginosa isolate 906 at 500 mg administered as 1 hr infusion; type: functional
[29] = system: Pseudomonas aeruginosa; experiment: Antibacterial activity against Pseudomonas aeruginosa isolate 906 by microdilution method; type: functional
[30] = fT>MIC in neutropenic mouse infected with Pseudomonas aeruginosa isolate 927 at 500 mg administered as 4 hr infusion; type: functional; outline: as §1
[31] = system: Pseudomonas aeruginosa; experiment: Antibacterial activity against Pseudomonas aeruginosa isolate 869 by microdilution method; type: functional
[32] = fT>MIC in human infected with Pseudomonas aeruginosa isolate 931 at 500 mg administered as 1 hr infusion; type: functional
[33] = fT>MIC in human infected with Pseudomonas aeruginosa isolate 944 at 500 mg administered as 1 hr infusion; type: functional
[34] = fT>MIC in neutropenic mouse infected with Pseudomonas aeruginosa isolate 886 at 500 mg administered as 1 hr infusion; type: functional; outline: as §3
[35] = fT>MIC in human infected with Pseudomonas aeruginosa isolate 979 at 500 mg administered as 1 hr infusion; type: functional
[36] = fT>MIC in human infected with Pseudomonas aeruginosa isolate 1052 at 500 mg administered as 1 hr infusion; type: functional
[37] = fT>MIC in neutropenic mouse infected with Pseudomonas aeruginosa isolate 944 at 500 mg administered as 4 hr infusion; type: functional; outline: as §1
[38] = fT>MIC in human infected with Pseudomonas aeruginosa isolate 896 at 500 mg administered as 4 hr infusion; type: functional
[39] = fT>MIC in neutropenic mouse infected with Pseudomonas aeruginosa isolate 1052 at 500 mg administered as 1 hr infusion; type: functional; outline: as §3
[40] = fT>MIC in human infected with Pseudomonas aeruginosa isolate 1036 at 500 mg administered as 4 hr infusion; type: functional

With `C[C@@H](O)[C@H]1C(=O)N2C(C(=O)O)=C(S[C@@H]3CN[C@H](CNS(N)(=O)=O)C3)[C@H](C)[C@H]12` [DORIPENEM] the “fT>MIC” value [1] was 27.5%, the “fT>MIC” value [2] was 82.5% and the AUC at 1 h [3] was 32600 ng·h/mL. For the same compound, the fT>MIC [4] was 95%, the AUC(0-t) at 24 h [5] was 168 µg·h/mL and the “fT>MIC” value [6] was 52.5%. For the same compound, the MIC [7] was 0.5 µg/mL (≈ 1.19 µM), the “fT>MIC” value [8] was 100% and the Activity [9] was “inactive”. The MIC [10] was 2 µg/mL (≈ 4.76 µM), the “fT>MIC” value [11] was 0% and the “fT>MIC” value [12] was 52.5%. The fT>MIC [13] was 55%, the k el at 2 h [14] was 0.000567 s⁻¹ and the “fT>MIC” value [15] was 7.5%. The fT>MIC [16] was 30%, the CL/F [17] was 13.1 mL/min/kg and the “fT>MIC” value [18] was 100%. For the same compound, the fT>MIC [19] was 90%, the half-life [20] was 24.6 min and the fT>MIC [21] was 80%. For the same compound, the MIC [22] was 8 µg/mL (≈ 19 µM), the fT>MIC [23] was 100% and the Activity [24] was “inactive”. For the same compound, the MIC [25] was 3 µg/mL (≈ 7.13 µM), the AUC(0-t) at 24 h [26] was 62400 ng·h/mL and the k el at 2 h [27] was 0.000467 s⁻¹. The “fT>MIC” value [28] was 40%, the MIC [29] was 2 µg/mL (≈ 4.76 µM) and the “fT>MIC” value [30] was 0%. The MIC [31] was 0.25 µg/mL (≈ 0.595 µM), the “fT>MIC” value [32] was 27.5% and the “fT>MIC” value [33] was 27.5%. The fT>MIC [34] was 90%, the “fT>MIC” value [35] was 40% and the “fT>MIC” value [36] was 55%. The “fT>MIC” value [37] was 52.5%, the fT>MIC [38] was 0% and the fT>MIC [39] was 55%. For the same compound, the fT>MIC [40] was 65%.
